Source: ChEMBL document CHEMBL2384906, “Biological activity, design, synthesis and structure activity relationship of some novel derivatives of curcumin containing sulfonamides” (Eur J Med Chem, 2013)
In brackets after ≈: the same amount, converted by molar mass. Activity calls are given as the source filed them. No cut-off for these calls is given here.

Key:
[1] = system: HepG2; assay: Cytotoxicity against human HepG2 cells after 24 hrs by MTT assay; type: functional, cell-based
Method in brief: (§1)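 The MTT assay seeded 5 × 10⁴ cells per well and grew them 24 h in RPMI 1640 with compound at 2.5–200 µM. Medium without cells was the blank and adriamycin the positive control. MTT was added for 4 h at 37 °C, formazan was solubilised, and absorbance was read at 570 nm. IC50 is the concentration that cuts viability 50% against untreated cells.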

[2] = system: Trichoderma viride; assay: Antifungal activity against Trichoderma viride MTCC 1107 assessed as zone of inhibition at 40 uM after 48 hrs by disc diffusion method; type: functional; settings: MTCC 1107, 48 h, read-out: IZ
Method in brief: (§2)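 Spores from 4-day potato dextrose agar cultures, suspended in sterile water at 1.5 × 10⁵ CFU/mL. 0.2 mL was spread on potato dextrose agar. 5 mm filter-paper discs soaked with test compound were laid on the lawn. Incubation was 48 h at 28 °C, then the inhibition zone was measured in mm. Fluconazole was the positive control and acetone the negative control.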

[3] = system: Bacillus cereus; assay: Antimicrobial activity against Bacillus cereus MTCC 7350 assessed as diameter of inhibition zone at 20 uM after 24 hrs by Kirby -Baur disc diffusion method; type: functional
Method in brief: (§3)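 Kirby-Bauer disc diffusion was used. Acetone stocks (160 µM) were serially doubled down to 80, 40 and 20 µM. 4 µL of each went onto 5 mm sterile paper discs, which were dried 30 min at 50 °C. Inoculum was 1.5 × 10⁸ CFU/mL diluted to 3 × 10² CFU/mL, and 50 µL was spread on Mueller-Hinton agar. After 24 h at 37 °C the inhibition-zone diameter was measured. Ciprofloxacin served as positive control.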

[4] = system: QG-56; assay: Cytotoxicity against human QG56 cells after 24 hrs by MTT assay; type: functional, cell-based; method in brief: as §1
[5] = system: Curvularia lunata; assay: Antifungal activity against Curvularia lunata MTCC 581 assessed as zone of inhibition at 80 uM after 48 hrs by disc diffusion method; type: functional; settings: MTCC 581, 48 h, read-out: IZ; method in brief: as §2
[6] = system: Salmonella typhi; assay: Antimicrobial activity against Salmonella typhi ATCC 23564 assessed as diameter of inhibition zone at 80 uM after 24 hrs by Kirby -Baur disc diffusion method; type: functional, Salmonella enterica subsp. enterica serovar Typhi; settings: Salmonella enterica, ATCC 23564, 24 h; read-out: DIZ
[7] = system: Curvularia lunata; assay: Antifungal activity against Curvularia lunata MTCC 581 assessed as zone of inhibition at 40 uM after 48 hrs by disc diffusion method; type: functional; settings: MTCC 581, 48 h, read-out: IZ; method in brief: as §2
[8] = system: Bacillus cereus; assay: Antimicrobial activity against Bacillus cereus MTCC 7350 after 24 hrs by broth micro serial dilution method; type: functional
Method in brief: (§4)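 This was broth microdilution in autoclaved Mueller-Hinton broth. 150 µL of compound per well was serially diluted […], and 50 µL of test organism was added. Plates were incubated 24 h at 37 °C and optical density was read.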

[9] = system: Mus musculus; assay: Antiinflammatory activity in mouse assessed as inhibition of carrageenan-induced increase in paw volume at 200 mg/kg administered 1 hr prior to carrageenan challenge measured after 3 hrs relative to control; type: functional
Method in brief: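 Mice were fasted 2 h and placed in groups of five. Controls received saline i.p. Phenylbutazone was given at 100 mg/kg i.p., curcumin at 200 mg/kg i.p., and derivatives at 200 mg/kg. After 1 h, 0.1 mL of 1% carrageenan in saline was injected subplantar into the right hind paw. Paw volume was followed by plethysmometer for 3 h, and % inhibition was calculated as (Vc − Vt)/Vc × 100.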

[10] = system: Trichoderma viride; assay: Antifungal activity against Trichoderma viride MTCC 1107 after 48 hrs; type: functional; settings: MTCC 1107, 48 h
[11] = system: Salmonella typhi; assay: Antimicrobial activity against Salmonella typhi ATCC 23564 after 24 hrs by broth micro serial dilution method; type: functional, Salmonella enterica subsp. enterica serovar Typhi; settings: Salmonella enterica, ATCC 23564, 24 h
[12] = system: Salmonella typhi; assay: Antimicrobial activity against Salmonella typhi ATCC 23564 assessed as diameter of inhibition zone at 20 uM after 24 hrs by Kirby -Baur disc diffusion method; type: functional; settings: Salmonella enterica subsp. enterica serovar Typhi
[13] = system: Staphylococcus aureus; assay: Antimicrobial activity against Staphylococcus aureus ATCC 11632 assessed as diameter of inhibition zone at 40 uM after 24 hrs by Kirby -Baur disc diffusion method; type: functional; settings: ATCC 11632, 24 h, read-out: DIZ; method in brief: as §3
[14] = system: Escherichia coli; assay: Antimicrobial activity against Escherichia coli ATCC 35218 assessed as diameter of inhibition zone at 80 uM after 24 hrs by Kirby -Baur disc diffusion method; type: functional; settings: ATCC 35218, 24 h, read-out: DIZ; method in brief: as §3
[15] = system: Escherichia coli; assay: Antimicrobial activity against Escherichia coli ATCC 35218 assessed as diameter of inhibition zone at 20 uM after 24 hrs by Kirby -Baur disc diffusion method; type: functional; settings: ATCC 35218, 24 h, read-out: DIZ; method in brief: as §3
[16] = system: HCT-116; assay: Cytotoxicity against human HCT116 cells after 24 hrs by MTT assay; type: functional, cell-based; method in brief: as §1
[17] = system: Pseudomonas aeruginosa; assay: Antimicrobial activity against Pseudomonas aeruginosa ATCC 15499 after 24 hrs by broth micro serial dilution method; type: functional; settings: ATCC 15499, 24 h; method in brief: as §4
[18] = system: Bacillus cereus; assay: Antimicrobial activity against Bacillus cereus MTCC 7350 assessed as diameter of inhibition zone at 40 uM after 24 hrs by Kirby -Baur disc diffusion method; type: functional; method in brief: as §3
[19] = system: Trichoderma viride; assay: Antifungal activity against Trichoderma viride MTCC 1107 assessed as zone of inhibition at 20 uM after 48 hrs by disc diffusion method; type: functional; settings: MTCC 1107, 48 h, read-out: IZ; method in brief: as §2
[20] = system: Staphylococcus aureus; assay: Antimicrobial activity against Staphylococcus aureus ATCC 11632 assessed as diameter of inhibition zone at 80 uM after 24 hrs by Kirby -Baur disc diffusion method; type: functional; method in brief: as §3
[21] = system: Aspergillus flavus; assay: Antifungal activity against Aspergillus flavus MTCC 1021 assessed as zone of inhibition at 80 uM after 48 hrs by disc diffusion method; type: functional; method in brief: as §2
[22] = system: Pseudomonas aeruginosa; assay: Antimicrobial activity against Pseudomonas aeruginosa ATCC 15499 assessed as diameter of inhibition zone at 80 uM after 24 hrs by Kirby -Baur disc diffusion method; type: functional; method in brief: as §3
[23] = system: Curvularia lunata; assay: Antifungal activity against Curvularia lunata MTCC 581 after 48 hrs; type: functional; settings: MTCC 581, 48 h
[24] = system: Escherichia coli; assay: Antimicrobial activity against Escherichia coli ATCC 35218 after 24 hrs by broth micro serial dilution method; type: functional; settings: ATCC 35218, 24 h; method in brief: as §4
[25] = system: Curvularia lunata; assay: Antifungal activity against Curvularia lunata MTCC 581 assessed as zone of inhibition at 20 uM after 48 hrs by disc diffusion method; type: functional; settings: MTCC 581, 48 h, read-out: IZ; method in brief: as §2
[26] = system: Salmonella typhi; assay: Antimicrobial activity against Salmonella typhi ATCC 23564 assessed as diameter of inhibition zone at 40 uM after 24 hrs by Kirby -Baur disc diffusion method; type: functional; settings: Salmonella enterica subsp. enterica serovar Typhi
[27] = system: Aspergillus niger; assay: Antifungal activity against Aspergillus niger MTCC 1108 after 48 hrs; type: functional
[28] = system: Aspergillus flavus; assay: Antifungal activity against Aspergillus flavus MTCC 1021 after 48 hrs; type: functional
[29] = system: Escherichia coli; assay: Antimicrobial activity against Escherichia coli ATCC 35218 assessed as diameter of inhibition zone at 40 uM after 24 hrs by Kirby -Baur disc diffusion method; type: functional; settings: ATCC 35218, 24 h, read-out: DIZ; method in brief: as §3
[30] = system: Aspergillus niger; assay: Antifungal activity against Aspergillus niger MTCC 1108 assessed as zone of inhibition at 80 uM after 48 hrs by disc diffusion method; type: functional; method in brief: as §2
[31] = system: HeLa; assay: Cytotoxicity against human HeLa cells after 24 hrs by MTT assay; type: functional, cell-based; method in brief: as §1
[32] = system: Staphylococcus aureus; assay: Antimicrobial activity against Staphylococcus aureus ATCC 11632 assessed as diameter of inhibition zone at 20 uM after 24 hrs by Kirby -Baur disc diffusion method; type: functional; method in brief: as §3
[33] = system: Staphylococcus aureus; assay: Antimicrobial activity against Staphylococcus aureus ATCC 11632 after 24 hrs by broth micro serial dilution method; type: functional; method in brief: as §4
[34] = system: Bacillus cereus; assay: Antimicrobial activity against Bacillus cereus MTCC 7350 assessed as diameter of inhibition zone at 80 uM after 24 hrs by Kirby -Baur disc diffusion method; type: functional; method in brief: as §3
[35] = system: Trichoderma viride; assay: Antifungal activity against Trichoderma viride MTCC 1107 assessed as zone of inhibition at 80 uM after 48 hrs by disc diffusion method; type: functional; settings: MTCC 1107, 48 h, read-out: IZ; method in brief: as §2

Row | Compound | IC50 [1] | zone of inhibition at 40 µM [2] | IC50 [4] | zone of inhibition at 80 µM [5] | zone of inhibition at 80 µM [6] | zone of inhibition at 40 µM [7] | inhibition in vivo at 200 mg/kg [9] | MIC [10] | MIC [11] | diameter of the inhibition zone (DIZ) [12] | zone of inhibition at 80 µM [14] | zone of inhibition at 20 µM [15] | IC50 [16] | MIC [17] | zone of inhibition at 20 µM [19] | inhibition zone (IZ) [21] | diameter of the inhibition zone (DIZ) [22] | MIC [23] | MIC [24] | zone of inhibition at 20 µM [25] | other results
1 | COc1ccc(NS(=O)(=O)c2ccc(/N=N/c3c(/C=C/c4ccc(O)c(OC)c4)nn(-c4ccccc4)c3/C=C/c3ccc(O)c(OC)c3)cc2)nn1 | > 100 µM | 16 mm | 100 µM | 19 mm | 10 mm | 16 mm | 45.1% | 40 µM (≈ 29.3 µg/mL) | > 80 µM | inactive | 11 mm | 8 mm | Not Active | > 80 µM | 12 mm | inactive | inactive | 20 µM (≈ 14.6 µg/mL) | > 80 µM | 12 mm | diameter of the inhibition zone (DIZ) [3]: inactive; MIC ([8]; MTCC 7350, 24 h): > 80 µM; zone of inhibition at 40 µM [13]: 7 mm; diameter of the inhibition zone (DIZ) [18]: inactive; zone of inhibition at 80 µM ([20]; ATCC 11632, 24 h, read-out: DIZ): 9 mm; diameter of the inhibition zone (DIZ) [26]: inactive; MIC [27]: inactive; MIC [28]: inactive; zone of inhibition at 40 µM [29]: 9 mm; inhibition zone (IZ) [30]: inactive; IC50 [31]: 50 µM; diameter of the inhibition zone (DIZ) [32]: inactive; MIC ([33]; ATCC 11632, 24 h): > 80 µM; zone of inhibition at 80 µM ([34]; MTCC 7350, 24 h, read-out: DIZ): 9 mm; zone of inhibition at 80 µM [35]: 19 mm
2 | COc1cc(/C=C/c2nn(-c3ccccc3)c(/C=C/c3ccc(O)c(OC)c3)c2/N=N/c2ccc(S(=O)(=O)Nc3ccccn3)cc2)ccc1O | Not Active | 13 mm | 100 µM | 17 mm | 9 mm | 13 mm | 20.9% | 40 µM (≈ 28 µg/mL) | > 80 µM | inactive | 10 mm | 7 mm | Not Active | > 80 µM | 10 mm | inactive | inactive | 40 µM (≈ 28 µg/mL) | > 80 µM | 10 mm | MIC [8]: inactive; diameter of the inhibition zone (DIZ) [20]: inactive; diameter of the inhibition zone (DIZ) [26]: inactive; MIC [27]: inactive; MIC [28]: inactive; zone of inhibition at 40 µM [29]: 9 mm; inhibition zone (IZ) [30]: inactive; IC50 [31]: 50 µM; MIC [33]: inactive; diameter of the inhibition zone (DIZ) [34]: inactive; zone of inhibition at 80 µM [35]: 17 mm
